From PubChem BioAssay
Sampled rows, rich in hits. Any-hit rate of the full collection: about 29%.
E coli WT exp – growth inhibitors of E. coli BW25113 wild type | OD600 absorbance | growth inhibition, % at 100 µM | 0.15% of 98,000 active;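 active = growth inhibition above about 50% at one test dose, limit read from the data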;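 note: growth measured after 20 h incubation at 37 °C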
CYP2C9 act – increases human cytochrome P450 2C9 activity | recombinant CYP2C9, luciferin-H conversion, luminescence; stronger effect = higher value; factor 1 = untreated enzyme, 0 = blocked | activation factor at 5 µM | 1.4% of 96,000 active;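 active = activation factor of 2 or more for CYP2C9 at a 5 µM dose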
tolC growth inh – blocks growth of E. coli BW25113 tolC mutant; 2.2% of 65,000 active; OD615; AID 573; growth inhibition, % at 10 µM (by protocol);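 active = growth inhibition at or above a cutoff equal to the mean over every tested compound plus 3 SD, cut at about 60% in these data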;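 note: growth measured after 20 h incubation at 37 °C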
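System: E. coli ΔtolC::kan strain BW25113; Buffer or medium: LB broth supplemented with 50 µg/mL kanamycin; Compound: 10 µM final, single dose; Incubation: bacterial growth with compound for 20 h at 37 °C; Signal: A615 absorbance measurement; Evaluation: growth inhibition in percent.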
CYP2C19 inh – blocks human cytochrome P450 2C19. AID 778. P33261. inhibition, % at 5 µM. 21% of 96,000 active. CYP2C19 Supersomes, luciferin-H EGE luminescence, 30 min;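 active = CYP2C19 inhibition above a set limit at 5 µM in the primary screen, cut at about 50% in these data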
Target sequence (P33261 whole entry, looked up): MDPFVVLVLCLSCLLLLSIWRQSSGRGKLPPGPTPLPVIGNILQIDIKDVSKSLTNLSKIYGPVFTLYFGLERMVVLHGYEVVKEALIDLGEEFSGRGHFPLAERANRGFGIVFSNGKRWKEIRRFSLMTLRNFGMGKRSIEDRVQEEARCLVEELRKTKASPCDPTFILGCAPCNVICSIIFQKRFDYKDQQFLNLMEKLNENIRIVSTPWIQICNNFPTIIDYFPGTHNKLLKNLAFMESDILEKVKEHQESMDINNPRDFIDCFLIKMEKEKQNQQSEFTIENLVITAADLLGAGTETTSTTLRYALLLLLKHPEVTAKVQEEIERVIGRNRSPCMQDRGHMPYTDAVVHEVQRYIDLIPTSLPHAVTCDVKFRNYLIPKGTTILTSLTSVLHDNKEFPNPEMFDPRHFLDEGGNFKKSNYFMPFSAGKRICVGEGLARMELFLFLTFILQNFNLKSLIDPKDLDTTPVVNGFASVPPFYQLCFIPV
CYP2C19 activ – cytochrome P450 2C19 (human) activation | P33261 | recombinant CYP2C19, luciferin-H EGE luminescence; stronger effect = higher value; 0 = fully inhibited enzyme, 1 = untreated enzyme | activation factor at 5 µM | 96,000 tested, under 10 active;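 active = activation factor of at least 2 at 5 µM in the primary screen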
CYP2C9 inhib – blocks human cytochrome P450 2C9. P11712. CYP2C9 Supersomes, luciferin-H conversion, luminescence. inhibition, % at 5 µM. 20% of 96,000 active. AID 777;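 active = blocking of liver enzyme CYP2C9 beyond about 50% at 5 µM, limit read from the data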
Of the large screens only hits and unclear results are named; the others gave an inactive call.

Nc1nc(SCC(=O)Nc2ccccc2Sc2ccc(Cl)cc2)n[nH]1	CYP2C19 inh 100.4, CYP2C9 inhib 98.8 (no result: tolC growth inh)
CCCCOc1ccc(CSc2ncn[nH]2)cc1	CYP2C19 inh 93, CYP2C9 inhib 73
O=C(NC1CCCCC1)NC1CC2CCCC(C1)N2C1CCCC1 (stereo not given)	none (no result: CYP2C9 act, tolC growth inh, CYP2C19 inh, CYP2C19 activ, CYP2C9 inhib)
COc1ccc2c(c1)c1ncn(CCN3CCNCC3)c(=O)c1n2C	none (no result: tolC growth inh)
O=C(CSc1nnnn1-c1ccc2c(c1)OCCO2)Nc1nc2c(s1)CCCC2	none
CC(C)c1nnc(NC(=O)c2c(O)c3cccc4c3n(c2=O)CCC4)s1	tolC growth inh 100, CYP2C9 inhib 63
Cc1cnc(NC(=O)c2c(O)c3cccc4c3n(c2=O)CCC4)s1	none
COc1cc(C(=O)Oc2c(CN3CCOCC3)cc(Cl)c3cccnc23)cc(OC)c1OC	CYP2C19 inh 66
CC(SCc1ccccc1)C(=O)NC1CCCC1 (stereo not given)	CYP2C19 inh 83, CYP2C9 inhib 74
COc1ccc(C2c3c(ccc4ccccc34)Oc3ncn4nc(CO/N=C/c5ccccc5)nc4c32)cc1 (stereo not given)	CYP2C9 inhib 56 (no result: tolC growth inh)
S=c1[nH]nc(-c2ccccc2)n1CC1CCCO1 (stereo not given)	none
COc1cccc(CNc2ccc3c(c2)ncn3C(C)C)c1OC	CYP2C19 inh 86.2, CYP2C9 inhib 64.2
CCCc1c(C(=O)OCC)[nH]c2c1C(=O)CCC2	none
O=C(Nc1ccccc1N1CCOCC1)C1Cc2ccccc2CN1C(=O)c1ccco1 (stereo not given)	CYP2C19 inh 51.4, CYP2C9 inhib 67.1 (no result: tolC growth inh)
O=C(NCCSCc1ccccc1)c1cc(S(=O)(=O)N2CCOCC2)ccc1F	CYP2C19 inh 51.4, CYP2C9 inhib 69.7
CNc1nnc(-c2ccncc2)s1	none
Cc1cnc(NC(=O)CCCSc2nc3ccccc3s2)s1	none
COc1cccc(C(=O)NC(=S)Nc2ccc3c4c(cccc24)CC3)c1	CYP2C9 act 2 (no result: tolC growth inh)
COc1ccc(/C(N)=C/C(=O)C(C)(C)C)cc1	CYP2C19 inh 74
COC(=O)c1sccc1-n1cccc1C(=O)C(=O)N1CC(C)OC(C)C1 (stereo not given)	none (no result: tolC growth inh)
O=C(CCC(=O)NC1CCCCCC1)Nc1nnc(C(F)(F)F)s1	CYP2C9 inhib 66 (no result: tolC growth inh)
COc1ccc(Nc2ncc(C(=O)N3CCN(c4ccc(F)cc4)CC3)c3ccccc23)cc1	CYP2C19 inh 61, CYP2C9 inhib 66 (no result: tolC growth inh)
COc1ccc(Cl)cc1NC(=O)c1ccoc1C	CYP2C9 act 2.6
COc1ccc(C(C)(C)C)cc1NC(=O)c1ccoc1C	CYP2C19 inh 62
COc1ccc(N(Cc2ccccc2)S(=O)(=O)c2cccc(C(=O)NC3=NCCS3)c2)cc1	CYP2C19 inh 71.3, CYP2C9 inhib 97.3 (no result: tolC growth inh)
O=Nc1c2nc3ccccc3n(O)c-2c2ccccc12	tolC growth inh 87
Cn1c(-c2ccc[nH]c2=O)nc2cc(Cl)ccc21	none (no result: CYP2C9 act, tolC growth inh, CYP2C19 inh, CYP2C19 activ, CYP2C9 inhib)
COC(=O)c1ccc(Cn2cnc3c(cnn3-c3ccc(F)cc3)c2=O)o1	CYP2C9 inhib 50
Cc1ccc(C)c(NC(=O)CSc2n[nH]c(-c3ccncc3)n2)c1	CYP2C19 inh 66.1, CYP2C9 inhib 95.8
Cc1cc(OC(C)C)nc(-c2ccccc2O)n1	none (no result: tolC growth inh)
Cc1ccc(-n2nc(-c3cccs3)cc2C(=O)NCC2CCCO2)c(C)c1 (stereo not given)	CYP2C19 inh 65, CYP2C9 inhib 90
C=C(C)COc1ccc(-c2nc(N)nc(C)c2Oc2ccccc2OC)c(O)c1	none
N#Cc1nc(-c2ccccc2F)oc1N1CCCC1	CYP2C9 act 2.3, CYP2C19 inh 50
O=C(NCc1ccco1)c1ccc(COCC(F)(F)F)cc1	none
CC1CCCCC1NC(=O)c1ccc(S(=O)(=O)NCc2ccco2)cc1 (stereo not given)	none (no result: CYP2C9 act, CYP2C19 inh, CYP2C19 activ, CYP2C9 inhib)
CC(C)(C)n1nnnc1C(c1cccc(C#N)c1)N1CCCCCC1 (stereo not given)	none (no result: tolC growth inh)
COc1ccccc1-c1cc(C(=O)N/N=C/c2sccc2C)c2ccccc2n1	CYP2C9 inhib 75 (no result: tolC growth inh)
O=C(CSCCO)Nc1cc(C(F)(F)F)ccc1Cl	none
O=S1(=O)C=C(Sc2nnc(-c3ccccc3)o2)c2ccccc21	none
CC(=O)c1c(C)n(-c2ccccc2)c2ccc(OCC(O)CN3CCOCC3)cc12 (stereo not given)	CYP2C19 inh 77, CYP2C9 inhib 68
COc1ccc(CN(C(=O)c2ccc3c(c2)OCCO3)C(C(=O)NC2CCCCC2)c2ccc3ncccc3c2)cc1 (stereo not given)	CYP2C19 inh 62 (no result: tolC growth inh)
